ChEMBL document CHEMBL1138278, “Aromatic amide derivatives of 5,6-dimethoxy-2,3-dihydro-1H-inden(-1-yl)acetic acid as anti-inflammatory agents free of ulcerogenic liability” (Bioorg Med Chem Lett, 2007)

How the values were obtained:
Rattus norvegicus [1] = test: Antiinflammatory activity in Wistar rat assessed as inhibition of carrageenan-induced paw edema at 100 mg/kg, after 1 hr; format: functional
Summary of the method: (§1)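 Male Wistar rats (170 ± 20 g) dosed orally: test agents at 100 mg/kg, reference at 10 mg/kg. One hour later, 0.1 ml of 1% carrageenan injected subplantar into the right hind paw.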

Rattus norvegicus [2] = test: Antiinflammatory activity in Wistar rat assessed as inhibition of carrageenan-induced paw edema at 100 mg/kg, after 2 hrs; format: functional; summary of the method: as §1
Rattus norvegicus [3] = test: Antiinflammatory activity in Wistar rat assessed as inhibition of carrageenan-induced paw edema at 100 mg/kg, after 3 hrs; format: functional; summary of the method: as §1
Rattus norvegicus [4] = test: Antiinflammatory activity in Wistar rat assessed as inhibition of carrageenan-induced paw edema at 100 mg/kg, after 4 hrs; format: functional; summary of the method: as §1
Rattus norvegicus [5] = test: Antiinflammatory activity in Wistar rat assessed as inhibition of carrageenan-induced paw edema at 100 mg/kg, after 6 hrs; format: functional; summary of the method: as §1
Rattus norvegicus [6] = test: Antiinflammatory activity in Wistar rat assessed as inhibition of carrageenan-induced paw edema at 100 mg/kg, after 24 hrs; format: functional; summary of the method: as §1
Mus musculus [7] = test: Analgesic activity in Swiss Albino mouse assessed as number of acetic acid-induced writhing at 100 mg/kg, po after 1 hr relative to control; format: functional
Summary of the method: (§2)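 Mice dosed orally; one hour later injected i.p. with 1% v/v acetic acid at 0.1 ml/10 g. Writhings counted over 15 min, starting five minutes after injection. Means ± SEM, n = 6; p < 0.05 versus control group.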

Mus musculus [8] = test: Analgesic activity in Swiss Albino mouse assessed as inhibition of acetic acid-induced writhing responses at 100 mg/kg, po after 1 hr; format: functional; summary of the method: as §2
Rattus norvegicus [9] = test: Antipyretic activity against LPS-induced pyresis in Wistar rat assessed as change in rectal temperature at 100 mg/kg, po after 1 hr; format: functional
Summary of the method: (§3)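 Male Wistar rats (170 ± 20 g) dosed orally: test agents at 100 mg/kg, indomethacin and aspirin at 10 mg/kg and 100 mg/kg. Half an hour later, LPS in apyrogenic saline given at 100 µg/kg i.p. Rectal temperature taken by telethermometer probe immediately before LPS and hourly from 1 to 7 h after. Change in temperature reported; means ± SEM, n = 6.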

Rattus norvegicus [10] = test: Antipyretic activity against LPS-induced pyresis in Wistar rat assessed as change in rectal temperature at 100 mg/kg, po after 2 hrs; format: functional; summary of the method: as §3
Rattus norvegicus [11] = test: Antipyretic activity against LPS-induced pyresis in Wistar rat assessed as change in rectal temperature at 100 mg/kg, po after 3 hrs; format: functional; summary of the method: as §3
Rattus norvegicus [12] = test: Antipyretic activity against LPS-induced pyresis in Wistar rat assessed as change in rectal temperature at 100 mg/kg, po after 4 hrs; format: functional; summary of the method: as §3
Rattus norvegicus [13] = test: Antipyretic activity against LPS-induced pyresis in Wistar rat assessed as change in rectal temperature at 100 mg/kg, po after 5 hrs; format: functional; summary of the method: as §3
Rattus norvegicus [14] = test: Antipyretic activity against LPS-induced pyresis in Wistar rat assessed as change in rectal temperature at 100 mg/kg, po after 6 hrs; format: functional; summary of the method: as §3
Rattus norvegicus [15] = test: Antipyretic activity against LPS-induced pyresis in Wistar rat assessed as change in rectal temperature at 100 mg/kg, po after 7 hrs; format: functional; summary of the method: as §3
Rattus norvegicus [16] = test: Antiarthritic activity against adjuvant-induced arthritis in Wistar rat assessed as inhibition of paw edema at 100 mg/kg, po on day 3; format: functional; details: 72 h
Summary of the method: (§4)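 Male Wistar rats (160 ± 10 g) dosed orally once daily for 14 days, from the day before injecting 0.1 ml Freund's complete adjuvant into the subplantar surface of the right hind paw. Paw swelling, including the uninjected left paw, and body weight recorded. Means ± SEM, n = 6; p < 0.05 versus control.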

Rattus norvegicus [17] = test: Antiarthritic activity against adjuvant-induced arthritis in Wistar rat assessed as inhibition of paw edema at 100 mg/kg, po on day 8; format: functional; details: 192 h; summary of the method: as §4
Rattus norvegicus [18] = test: Antiarthritic activity against adjuvant-induced arthritis in Wistar rat assessed as inhibition of paw edema at 100 mg/kg, po on day 13; format: functional; details: 312 h; summary of the method: as §4
Rattus norvegicus [19] = test: Antiarthritic activity against adjuvant-induced arthritis in Wistar rat assessed as weight change at 100 mg/kg, po; format: functional; summary of the method: as §4
Rattus norvegicus [20] = test: Toxicity in 24 hrs fasted Wistar rat assessed as ulcer index at 100 mg/kg, po after 6 hrs; format: organism-based; set-up: dose 100 mg/kg, route oral; details: in vivo
Summary of the method: (§5)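 Male Wistar rats (175 ± 25 g) fasted 24 h and dosed orally. Acute arm: test agents at 100 mg/kg, indomethacin at 30 mg/kg; rats killed after 6 h, stomachs opened along the greater curvature and scored for ulcers. Chronic arm: 14-day dosing, stomachs examined post mortem at the end of the arthritis study. Ulcer index means ± SEM, n = 4.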

Rattus norvegicus [21] = test: Toxicity in 24 hrs fasted Wistar rat assessed as ulcer index at 100 mg/kg, po after 14 days; format: organism-based; set-up: dose 100 mg/kg, route oral; details: in vivo, 336 h; summary of the method: as §5

Compound	inhibition in vivo at 100 mg/kg (Rattus norvegicus [1])	inhibition in vivo at 100 mg/kg (Rattus norvegicus [2])	inhibition in vivo at 100 mg/kg (Rattus norvegicus [3])	inhibition in vivo at 100 mg/kg (Rattus norvegicus [4])	inhibition in vivo at 100 mg/kg (Rattus norvegicus [5])	inhibition in vivo at 100 mg/kg (Rattus norvegicus [6])	Activity (Mus musculus [7])	inhibition in vivo at 100 mg/kg (Mus musculus [8])	also measured
COc1cc2c(cc1OC)C(CC(=O)Nc1ccccn1)CC2 (stereo unspecified)	25%	32%	30.4%	29.7%	29.6%	33.3%	18	48%	
COc1cc2c(cc1OC)C(CC(=O)Nc1cccnc1)CC2 (stereo unspecified)	25%	30%	33.3%	34.4%	35.2%	36.7%	10.17	70.7%	
COc1cc2c(cc1OC)C(CC(=O)Nc1ccccc1)CC2 (stereo unspecified)	31.2%	32%	36.2%	37.5%	38.9%	30%	19.83	42.8%	
COc1ccc(NC(=O)CC2CCc3cc(OC)c(OC)cc32)cc1 (stereo unspecified)	34.4%	18%	26.1%	27.3%	29.6%	40%	14.33	58.7%	Activity (Rattus norvegicus [9]): -0.12 °C; Activity (Rattus norvegicus [10]): -1.84 °C; Activity (Rattus norvegicus [11]): -0.66 °C; Activity (Rattus norvegicus [12]): -0.15 °C; Activity (Rattus norvegicus [13]): 0.14 °C; Activity (Rattus norvegicus [14]): 0.26 °C; Activity (Rattus norvegicus [15]): 0.43 °C
COc1cc2c(cc1OC)C(CC(=O)Nc1ccc(NC(C)=O)cc1)CC2 (stereo unspecified)	25%	18%	23.2%	22.7%	24.1%	33.3%	24	30.8%	
COc1cc2c(cc1OC)C(CC(=O)Nc1ccccc1C)CC2 (stereo unspecified)	21.9%	18%	26.1%	25%	25.9%	23.3%	24.3	30%	
COc1cc2c(cc1OC)C(CC(=O)Nc1cccc(Cl)c1)CC2 (stereo unspecified)	31.2%	28%	24.6%	25.8%	38.9%	63.3%	16.83	51.5%	Activity (Rattus norvegicus [9]): -0.35 °C; Activity (Rattus norvegicus [10]): -1.62 °C; Activity (Rattus norvegicus [11]): -0.24 °C; Activity (Rattus norvegicus [12]): 0.05 °C; Activity (Rattus norvegicus [13]): 0.23 °C; Activity (Rattus norvegicus [14]): 0.44 °C; Activity (Rattus norvegicus [15]): 0.42 °C; inhibition in vivo at 100 mg/kg (Rattus norvegicus [16]): 37.5%; inhibition in vivo at 100 mg/kg (Rattus norvegicus [17]): 25.8%; inhibition in vivo at 100 mg/kg (Rattus norvegicus [18]): 35.7%; Activity (Rattus norvegicus [19]): 7.21 g; UI (Rattus norvegicus [20]): 0; UI (Rattus norvegicus [21]): 0
